Data set [1] concerns HepG2. The data set is described as follows: Cytotoxicity against HepG2 2.2.15 cells. Type of data set: functional. As to conditions: Homo sapiens. The method, boiled down: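 HepG2 2.2.15 cells exposed to compound; CC50 defined as the concentration causing 50% extinction of the cells.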
The nature of data set [2]: Selectivity index, ratio of CC50 for HepG2 2.2.15 cells to EC50 for HBV. Type of data set: functional. In outline: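 In HepG2 2.2.15 cells: SI calculated as CC50 (50% extinction of the cells) divided by EC50 (50% inhibition of cytoplasmic HBV-DNA synthesis).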
Data set [3] has as its system Hepatitis B virus. The data set is described as follows: Antiviral activity against HBV assessed as inhibition of cytoplasmic HBV-DNA synthesis. The data set is classed as functional, organism-based. The method, boiled down:
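Run in HepG2 2.2.15 cells; EC50 taken as the concentration giving 50% inhibition of cytoplasmic HBV-DNA synthesis.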

Data set [4] can be described thus: Metabolic stability assessed as half life in human plasma. Type of data set: ADME, cell-free.

The structures appear in SMILES notation.

In general, CC50 refers to the concentration giving 50% cytotoxicity. Read a low CC50 as greater toxicity to the cells. The EC50 is the concentration at which the effect is half-maximal. Regarding `CC(C)C[C@H](N)C(=O)SCCOP(=O)(COCCn1cnc2c(N)ncnc21)OCCSC(=O)[C@@H](N)CC(C)C.Cl`, the CC50 in data set [1] stood at 3410 µM. Besides, in data set [2], the “Ratio CC50/EC50” value came to 16129. The EC50 in data set [3] is 0.211 µM.
As to `CC(C)[C@H](N)C(=O)OCOP(=O)(COCCn1cnc2c(N)ncnc21)OCOC(=O)[C@@H](N)C(C)C.Cl`, in data set [1], the CC50 was determined as 3380 µM. The “Ratio CC50/EC50” value in data set [2] was determined as 11094. Moreover, the EC50 in data set [3] is 0.304 µM.
Usually half-life stands for the time in which the quantity being followed falls by half. In the case of `Cl.Nc1ncnc2c1ncn2CCOCP(=O)(OCCOC(=O)[C@@H](N)Cc1ccccc1)OCCOC(=O)[C@@H](N)Cc1ccccc1`, the CC50 in data set [1] turned out to be 2590 µM. In data set [2], the “Ratio CC50/EC50” value is listed as 8354. Besides, the half-life in data set [4] was determined as 0.25 h. Moreover, the EC50 in data set [3] was 0.311 µM.
In data set [1], `CC(C)(C)C(=O)OCOP(=O)(COCCn1cnc2c(N)ncnc21)OCOC(=O)C(C)(C)C.Cl` registered a CC50 of 540 µM. Further, in data set [2], the “Ratio CC50/EC50” value is recorded as 1044. Also, the half-life in data set [4] came out at 0.75 h. Further, the EC50 in data set [3] came out at 0.517 µM.
Consider `Cl.Nc1ccn([C@@H]2CS[C@H](CO)O2)c(=O)n1`, for which the CC50 in data set [1] came out at 230 µM. Also, the “Ratio CC50/EC50” value in data set [2] turned out to be 2850. The EC50 in data set [3] was 0.0807 µM.
`CC(C)[C@H](N)C(=O)OCCOP(=O)(COCCn1cnc2c(N)ncnc21)OCCOC(=O)[C@@H](N)C(C)C.Cl` yielded a CC50 in data set [1] of 2590 µM. For the same molecule, the “Ratio CC50/EC50” value in data set [2] turned out to be 1974. For the same molecule, the half-life in data set [4] stood at 2 h. Also, in data set [3], the EC50 is 1.31 µM.
As to `Cl.Nc1ncnc2c1ncn2CCOCP(=O)(OCOC(=O)[C@@H](N)Cc1ccccc1)OCOC(=O)[C@@H](N)Cc1ccccc1`, in data set [2], the “Ratio CC50/EC50” value came to 23312. Besides, in data set [3], the EC50 came to 0.659 µM.
On the same counts, the results for `CC(C)[C@H](N)C(=O)SCCOP(=O)(COCCn1cnc2c(N)ncnc21)OCCSC(=O)[C@@H](N)C(C)C.Cl` are 38167 and 0.752 µM.
`C[C@H](N)C(=O)OCCOP(=O)(COCCn1cnc2c(N)ncnc21)OCCOC(=O)[C@H](C)N.Cl` showed a CC50 in data set [1] of 1840 µM. The “Ratio CC50/EC50” value in data set [2] was found to be 146. In addition, in data set [3], the EC50 was determined as 12.5 µM.
On the same counts, the results for `CC(C)C[C@H](N)C(=O)OCOP(=O)(COCCn1cnc2c(N)ncnc21)OCOC(=O)[C@@H](N)CC(C)C.Cl` are 8560 µM, 25111 and 0.341 µM.
In data set [1], `CC(C)C[C@H](N)C(=O)OCCOP(=O)(COCCn1cnc2c(N)ncnc21)OCCOC(=O)[C@@H](N)CC(C)C.Cl` gave a CC50 of 6640 µM. In addition, the “Ratio CC50/EC50” value in data set [2] is 69523. The half-life in data set [4] came to 4.5 h. Besides, the EC50 in data set [3] came to 0.0952 µM.
Turning to `Cl.Nc1ncnc2c1ncn2CCOCP(=O)(OCCSC(=O)[C@@H](N)Cc1ccccc1)OCCSC(=O)[C@@H](N)Cc1ccccc1`, the “Ratio CC50/EC50” value in data set [2] is 52727. In addition, the EC50 in data set [3] was found to be 0.208 µM.
In the case of `C[C@H](N)C(=O)SCCOP(=O)(COCCn1cnc2c(N)ncnc21)OCCSC(=O)[C@H](C)N.Cl`, in data set [1], it took 2420 µM to reach half-maximal cytotoxicity (CC50). Also, in data set [2], the “Ratio CC50/EC50” value is 1548. The EC50 in data set [3] worked out at 1.56 µM.
Molecule `Cl.NCC(=O)SCCOP(=O)(COCCn1cnc2c(N)ncnc21)OCCSC(=O)CN` registered a CC50 in data set [1] of 259 µM. Besides, in data set [2], the “Ratio CC50/EC50” value amounted to 25. In addition, the EC50 in data set [3] was found to be 10.2 µM.
